Values after ≈ are worked out from the molar mass of the structure shown. Active and inactive are the calls of the source. No cut-off for these calls is given here.

Series [1] deals with Plasmodium falciparum. The series can be described thus: Antiplasmodial activity against multidrug-resistant Plasmodium falciparum K1 assessed as [3H]hypoxanthine incorporation after 24 hrs by microtiter plate scintillation counting. The class given is functional, organism-based. A digest of the protocol:
(§1)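 K1 multidrug-resistant P. falciparum kept in continuous culture (Trager–Jensen). In vitro activity measured by a microculture radioisotope technique (Desjardins method). The highest level tested was 10 µg/mL.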

Series [2] relates to Mycobacterium tuberculosis. Put plainly: Antitubercular activity against Mycobacterium tuberculosis H37Ra after 4 days by microplate alamar blue assay. The class given is functional. The conditions noted are these: 96 h. A digest of the protocol: (§2)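 M. tuberculosis H37Ra tested in an Alamar Blue microplate assay. Values are given as MIC in µg/mL. The highest level tested was 200 µg/mL.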
(In general: Resazurin is reduced to fluorescent resorufin, in cell work by metabolically active cells.)

In series [3] the test system is Vero. The series can be described thus: Cytotoxicity against african green monkey Vero cells by sulforhodamine B assay. Format: cell-based. As to conditions: chlorocebus sabaeus. A digest of the protocol: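 Vero cells were described as African green monkey kidney fibroblasts. Read-out was by the colorimetric method of Skehan and coworkers. Compounds were tested up to 50 µg/mL.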
(In general: In SRB staining, fixed cells bind dye roughly in proportion to their protein.)

Series [4] deals with Mycobacterium tuberculosis. Put plainly: Antitubercular activity against Mycobacterium tuberculosis H37Ra at 200 ug/ml after 4 days by microplate alamar blue assay. Format: functional, organism-based. In a few lines: as §2
Series [5] deals with Vero. Put plainly: Cytotoxicity against african green monkey Vero cells at 50 ug/ml by sulforhodamine B assay. Format: cell-based. As to conditions: chlorocebus sabaeus. In a few lines:
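African green monkey kidney fibroblasts (Vero) exposed to test material at 50 µg/mL; cell growth read by a colorimetric method (Skehan and coworkers).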

The test system of series [6] is Plasmodium falciparum. Put plainly: Antiplasmodial activity against multidrug-resistant Plasmodium falciparum K1 assessed as [3H]hypoxanthine incorporation at 10 ug/ml after 24 hrs by microtiter plate scintillation counting. The class given is functional, organism-based. In a few lines:
as §1

In general, IC50 refers to the concentration needed to halve the response being measured. In general, MIC refers to the least concentration at which growth counts as inhibited. Turning to `C=C(C)[C@@H]1CC[C@]23CO[C@@]4(OO2)C2=C(C(=O)C(C)=C[C@@H]1[C@@H]23)[C@H](O)[C@H]4C` [CANIOJANE], the IC50 in the series with Plasmodium falciparum [1] was determined as 3.3 µg/mL; in the series on Vero [3], 12.9 µg/mL (≈ 37.5 µM). This molecule also gave a minimal inhibitory concentration (MIC) in series [2] of 25 µg/mL (≈ 72.6 µM).

Take `C=C1CC[C@@H]2[C@H](c3c(C)c(O)c4c(c31)C(=O)[C@](C)(O)C4)C2(C)C`: the IC50 in the series on Plasmodium falciparum [1] was found to be 4.1 µg/mL. The outcome in series [4] was inactive. Besides, the Activity entry in the series with Vero [5] is on record as “Non-toxic”.

Take `C[C@H]1[C@@H](O)O[C@@H]2O[C@@]3(C)CC[C@H]4[C@H](C)CC[C@@H]1[C@@]24OO3` [ARTENIMOL]: the IC50 in the series on Plasmodium falciparum [1] came to 4 nM.

As to `NNC(=O)c1ccncc1` [ISONIAZID], the MIC in series [2] stood at 0.1 µg/mL (≈ 0.729 µM).

Regarding `C=C1CC[C@@H]2[C@H](c3c(C)c(O)c4c(c31)C(=O)[C@@](C)(O)C4)C2(C)C`, the result (in the series with Plasmodium falciparum [6]; in series [4]) was inactive. Moreover, in the series with Vero [3], the IC50 is 49.4 µg/mL (≈ 158 µM).

`NC[C@H]1O[C@H](O[C@H]2[C@H](O)[C@@H](O[C@H]3O[C@H](CO)[C@@H](O)[C@H](N)[C@H]3O)[C@H](N)C[C@@H]2N)[C@H](O)[C@@H](O)[C@@H]1O` [KANAMYCIN]: inhibition of growth in series [2] (MIC) required 2.5 µg/mL (≈ 5.16 µM).

Consider `Cc1c2ccncc2c(C)c2c1[nH]c1ccccc12` [ELLIPTECINE], for which half-maximal inhibition in the series with Vero [3] (IC50) was put at 0.7 µg/mL (≈ 2.84 µM).

In the case of `C=C1CC[C@@H]2[C@H](c3c(C)c(O)c4c(c31)C(=O)[C@@H](C)C4)C2(C)C` [JATROPHOLONE A], the IC50 in the series on Plasmodium falciparum [1] came to 5.4 µg/mL. Also, the outcome in series [4] was inactive. Moreover, the Activity result in the series on Vero [5] is listed as “Non-toxic”.

For the molecule `C=C1CC[C@@H]2[C@H](c3c(C)c(O)c4c(c31)C(=O)[C@H](C)C4)C2(C)C` [JATROPHOLONE B], the result (in the series on Plasmodium falciparum [6]; in series [4]) was inactive. Further, the Activity result in the series with Vero [5] was “Non-toxic”.

The values are drawn from ChEMBL document CHEMBL1154804, “Diterpenes, sesquiterpenes, and a sesquiterpene-coumarin conjugate from Jatropha integerrima” (J Nat Prod, 2009).
